Data: ChEMBL document CHEMBL3085699, “Design, synthesis, and biological evaluation of indole-2-carboxamides: a promising class of antituberculosis agents” (J Med Chem, 2013)
≈ marks a conversion by molar mass, not a printed value. Calls of active or inactive are those of the source. No cut-off for these calls is given here.

Assays:
[1] = Elimination half life in mouse at 5 mg/kg, iv by LC/MS analysis; assay type: ADME, organism-based; set-up: dose 5 mg/kg, route intravenous; conditions: in vivo, read-out: beta t1/2 (converted)
How it was run: (§1)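 Mice dosed p.o. at 25 mg/kg (2.5 mg/mL) or i.v. at 5 mg/kg (1 mg/mL). Vehicles varied: propanediol/solutol in pH 4.6 acetate buffer, or microemulsion/Cremophor-based mixes. Blood taken 0.08–24 h (i.v. first point 0.02 h), three mice per time point. Plasma extracted with acetonitrile:methanol:acetic acid and quantified by LC/MS/MS (LLOQ 1–3 ng/mL). Noncompartmental analysis of mean profiles; F from dose-corrected p.o./i.v. AUC.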

[2] = AUC (0 to 24 hrs) in mouse at 25 mg/kg, po by LC/MS analysis; assay type: ADME, organism-based; set-up: time < 24 hr, dose 25 mg/kg, route oral; conditions: plasma; how it was run: as §1
[3] = Elimination half life in mouse at 25 mg/kg, po by LC/MS analysis; assay type: ADME, organism-based; set-up: dose 25 mg/kg, route oral; conditions: in vivo, read-out: beta t1/2 (converted); how it was run: as §1
[4] = Aqueous solubility of the compound at pH 6.8 after 24 hrs by high-throughput equilibrium solubility assay; assay type: physicochemical; conditions: buffer
How it was run: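 Miniaturized shake-flask equilibrium method. DMSO stock removed by centrifugal evaporation, aqueous buffer added, shaken 24 h. Plunger pushed through a filter membrane, shaken a further 30 min, and filtrate quantified by HPLC.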

[5] = Volume of distribution at steady state in mouse at 5 mg/kg, iv by LC/MS analysis; assay type: ADME, organism-based; set-up: dose 5 mg/kg, route intravenous; conditions: in vivo, read-out: Vdss; how it was run: as §1
[6] = Oral bioavailability in mouse at 25 mg/kg by LC/MS analysis; assay type: ADME, organism-based; conditions: in vivo; how it was run: as §1
[7] = Clearance in mouse at 5 mg/kg, iv by LC/MS analysis; assay type: ADME, organism-based; set-up: dose 5 mg/kg, route intravenous; conditions: in vivo; how it was run: as §1
[8] = Cmax in mouse at 25 mg/kg, po by LC/MS analysis; assay type: ADME, organism-based; set-up: dose 25 mg/kg, route oral; conditions: in vivo; how it was run: as §1
[9] = Intrinsic clearance in mouse liver microsomes by LC/MS/MS analysis; assay type: ADME, Microsome; conditions: read-out: CLH
How it was run: (§2)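 Compound depletion in liver microsomes of the named species, measured by LC/MS/MS. In vitro half-life gave hepatic extraction ratio and predicted metabolic clearance.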

[10] = tested on: Mycobacterium tuberculosis; assay: Antimicrobial activity against Mycobacterium tuberculosis H37Rv ATCC 27294 after 5 days by three-fold serial dilution assay; assay type: functional; conditions: H37Rv ATCC 27294, 120 h
How it was run: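 H37Rv grown in 7H9 broth with 0.05% Tween 80 and 10% ADS. Compounds in 90% DMSO, three-fold serially diluted in duplicate. Early-log culture diluted to OD600 0.02 was added, then incubated at 37 °C for 5 days. Growth read by absorbance. MIC50 (50% growth inhibition) taken from non-linear curve fits. Isoniazid ran as internal control in every assay.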

[11] = Intrinsic clearance in human liver microsomes by LC/MS/MS analysis; assay type: ADME; conditions: read-out: CLH; how it was run: as §2
[12] = Intrinsic clearance in rat liver microsomes by LC/MS/MS analysis; assay type: ADME; conditions: read-out: CLH; how it was run: as §2
[13] = tested on: Mycobacterium tuberculosis; assay: Antitubercular activity against Mycobacterium tuberculosis H37Rv infected in Balb/c mouse model assessed as log CFU reduction at 75 mg/kg, po qd administered for 28 days relative to untreated control; assay type: functional
How it was run: (§3)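 Balb/c mice infected intranasally on day 0 with 10^3 H37Rv bacilli. Oral dosing, once daily, 7 days a week for 28 days, began 7 days post-infection at 25 or 75 mg/kg; ethambutol 100 mg/kg served as positive control. Lungs removed aseptically and homogenized. CFU counted by serial dilution plating on 7H11 agar; log lung CFU compared with untreated controls.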

[14] = tested on: Mycobacterium tuberculosis; assay: Antitubercular activity against Mycobacterium tuberculosis H37Rv infected in Balb/c mouse model assessed as log CFU reduction at 25 mg/kg, po qd administered for 28 days relative to untreated control; assay type: functional; how it was run: as §3
[15] = AUC (0 to 24 hrs) in mouse at 5 mg/kg, iv and 75 mg/kg, po by LC/MS analysis; assay type: ADME, organism-based; conditions: plasma
THP-1 = assay: Cytotoxicity against human THP1 cells; assay type: cell-based
[16] = Elimination half life in mouse at 5 mg/kg, iv and 75 mg/kg, po by LC/MS analysis; assay type: ADME, organism-based; conditions: in vivo, read-out: beta t1/2 (converted)
[17] = tested on: Mycobacterium tuberculosis; assay: Antitubercular activity against Mycobacterium tuberculosis H37Rv infected in Balb/c mouse model assessed as log CFU reduction at 100 mg/kg, po qd administered for 28 days relative to untreated control; assay type: functional, organism-based; set-up: dose 100 mg/kg; how it was run: as §3

## CC1CCC(NC(=O)c2cc3c(Cl)cc(Cl)cc3[nH]2)CC1 (stereo not drawn)
[1]
  half-life: 6.89 h
[2]
  AUC(0-t) at 24 h: 30.4 µM·h
[3]
  half-life: 4.2 h
[4]
  solubility thermodynamic at 24 h: < 4 µM
[5]
  Vd: 2.2 L/kg
[6]
  bioavailability: 48%
[7]
  clearance: 20.1 mL/min/kg
[8]
  Cmax: 7.23 µM
[9]
  microsomal CLint: 37 µL/min/mg
[10]
  MIC50: 0.15 µM (≈ 0.0488 µg/mL)

## Cc1nc(C)c2cc(C(=O)N[C@@H]3CCCC[C@@H]3C)[nH]c2n1
[4]
  solubility thermodynamic at 24 h: 143 µM (≈ 41 µg/mL)
[10]
  MIC50: > 20 µM

## Cc1cc(C)c2cc(C(=O)NC3CCCCC3)[nH]c2c1
[4]
  solubility thermodynamic at 24 h: < 4 µM
[10]
  MIC50: 0.82 µM (≈ 0.222 µg/mL)

## CC1(C)CCC(NC(=O)c2cc3c(F)cc(F)cc3[nH]2)CC1
[11]
  microsomal CLint: 3.4 µL/min/mg
[1]
  half-life: 4.47 h
[12]
  microsomal CLint: 87 µL/min/mg
[2]
  AUC(0-t) at 24 h: 35.5 µM·h
[13]
  FC: 4.6
[3]
  half-life: 5.18 h
[4]
  solubility thermodynamic at 24 h: < 4 µM
[5]
  Vd: 2.24 L/kg
[6]
  bioavailability: 51%
[7]
  clearance: 18.7 mL/min/kg
[8]
  Cmax: 4.21 µM
[9]
  microsomal CLint: 132 µL/min/mg
[14]
  FC: 2.4
[10]
  MIC50: 0.023 µM (≈ 0.00705 µg/mL)

## CC1CCC(NC(=O)c2cc3ccc(Cl)cc3[nH]2)CC1 (stereo not drawn)
[9]
  microsomal CLint: 433 µL/min/mg
[10]
  MIC50: 0.23 µM (≈ 0.0669 µg/mL)

## COCCNC(=O)c1cc2c(C)cc(C)cc2[nH]1
[4]
  solubility thermodynamic at 24 h: 620 µM (≈ 153 µg/mL)
[10]
  MIC50: > 20 µM

## CC1(C)CCC(NC(=O)c2cc3c(Cl)cc(Cl)cc3[nH]2)CC1
[11]
  microsomal CLint: 59 µL/min/mg
[1]
  half-life: 5.25 h
[12]
  microsomal CLint: 139 µL/min/mg
[2]
  AUC(0-t) at 24 h: 33.9 µM·h
[13]
  FC: 4.79
[15]
  AUC(0-t): 70.3 µM·h
[3]
  half-life: 5.96 h
[4]
  solubility thermodynamic at 24 h: < 4 µM
THP-1
  Activity: > 20 µM
[5]
  Vd: 4.11 L/kg
[6]
  bioavailability: 53%
[7]
  clearance: 18.1 mL/min/kg
[8]
  Cmax: 3.51 µM
[9]
  microsomal CLint: 13 µL/min/mg
[14]
  FC: 2.6
[10]
  MIC50: 0.015 µM (≈ 0.00509 µg/mL)
[16]
  half-life: 8.14 h

## CC1CCC(NC(=O)c2cc3cccc(Cl)c3[nH]2)CC1 (stereo not drawn)
[9]
  microsomal CLint: 1040 µL/min/mg
[10]
  MIC50: 1.49 µM (≈ 0.433 µg/mL)

## CC[C@@H](CO)NCCN[C@@H](CC)CO
[17]
  Activity: Active

## CC1CCC(NC(=O)c2cc3c(F)cc(Cl)cc3[nH]2)CC1 (stereo not drawn)
[4]
  solubility thermodynamic at 24 h: < 4 µM
[9]
  microsomal CLint: 28 µL/min/mg
[10]
  MIC50: 0.19 µM (≈ 0.0587 µg/mL)

## C[C@H]1CCCC[C@H]1NC(=O)c1cc2c(F)cc(F)cc2[nH]1
[4]
  solubility thermodynamic at 24 h: < 4 µM
[9]
  microsomal CLint: 660 µL/min/mg
[10]
  MIC50: 0.28 µM (≈ 0.0819 µg/mL)

## Cc1cc(C)c2cc(C(=O)Nc3ccccc3)[nH]c2c1
[4]
  solubility thermodynamic at 24 h: < 4 µM
[10]
  MIC50: 16 µM (≈ 4.23 µg/mL)

## CC1CCC(NC(=O)c2cc3c(Cl)ccc(Cl)c3[nH]2)CC1 (stereo not drawn)
[9]
  microsomal CLint: 40.4 µL/min/mg
[10]
  MIC50: > 20 µM

## O=C(NC1CCC(F)(F)CC1)c1cc2c(Cl)cc(Cl)cc2[nH]1
[11]
  microsomal CLint: 7.8 µL/min/mg
[12]
  microsomal CLint: 38.8 µL/min/mg
[4]
  solubility thermodynamic at 24 h: < 4 µM
[9]
  microsomal CLint: 23 µL/min/mg
[10]
  MIC50: 0.85 µM (≈ 0.295 µg/mL)

## C[C@H]1CC[C@H](NC(=O)c2cc3c(F)cc(F)cc3[nH]2)CC1
[4]
  solubility thermodynamic at 24 h: < 4 µM
[9]
  microsomal CLint: 149 µL/min/mg
[10]
  MIC50: 0.16 µM (≈ 0.0468 µg/mL)

## C[C@H]1CCCC[C@H]1NC(=O)c1cc2c(Cl)cc(Cl)cc2[nH]1
[4]
  solubility thermodynamic at 24 h: < 4 µM
[9]
  microsomal CLint: 89 µL/min/mg
[10]
  MIC50: 0.053 µM (≈ 0.0172 µg/mL)

## Cc1cc(C)c2cc(C(=O)N[C@@H]3CCCC[C@@H]3C)n(C)c2c1
[10]
  MIC50: > 20 µM

## C[C@H]1CC[C@H](NC(=O)c2cc3c(Cl)cc(Cl)cc3[nH]2)CC1
[11]
  microsomal CLint: 10 µL/min/mg
[12]
  microsomal CLint: 30.5 µL/min/mg
[13]
  FC: 0.88
[15]
  AUC(0-t): 89.1 µM·h
[4]
  solubility thermodynamic at 24 h: < 4 µM
THP-1
  Activity: > 20 µM
[9]
  microsomal CLint: 3.4 µL/min/mg
[10]
  MIC50: 0.14 µM (≈ 0.0455 µg/mL)
[16]
  half-life: 5.29 h

## Cc1cc(C)c2cc(C(=O)NC3CCCCC3O)[nH]c2c1 (stereo not drawn)
[4]
  solubility thermodynamic at 24 h: 56 µM (≈ 16 µg/mL)
[10]
  MIC50: 8.9 µM (≈ 2.55 µg/mL)

## Cc1cc(C)c2cc(C(=O)NC(C)C)[nH]c2c1
[4]
  solubility thermodynamic at 24 h: 20 µM (≈ 4.61 µg/mL)
[10]
  MIC50: > 20 µM

## Cc1cc(C)c2cc(C(=O)NCC(C)C)[nH]c2c1
[10]
  MIC50: 11.8 µM (≈ 2.9 µg/mL)
